A short description of series [1]: 4-week GLP toxicology study in rats. Type of series: in vivo.
Series [2] is described as follows: First-in-human single ascending oral dose study: safety and pharmacokinetics.
The test system of series [3] is respiratory functions. Put plainly: GLP safety pharmacology, respiratory functions in rats. Type of series: in vivo.
Series [4] in a line: 4-week GLP toxicology study in dogs. Type of series: in vivo.
For series [5], the system named is E0771 tumors. The series is described as follows: E0771 orthotopic breast cancer model. The class given is in vivo, C57BL/6 mice.
In series [6] the target is 5-HT2B (Homo sapiens, UniProt P41595). The series is described as follows: 5-HT2B antagonist confirmation. The class given is biochemical.
Series [7] can be described thus: Pharmacokinetics in male CD1 mice: plasma exposure after oral gavage. The conditions noted are these: male CD1 mice, 3, 10 and 30 mg/kg oral gavage. The class given is in vivo.
Series [8] concerns bleomycin-induced pulmonary fibrosis. The series is described as follows: Bleomycin-induced pulmonary fibrosis. The class given is in vivo, C57BL/6 mice. In a few lines:
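Anaesthetised male C57BL/6 mice given intranasal bleomycin (0.6 mg/ml) or saline. Test compound 10 mg/kg or methocel/PBS vehicle by oral gavage twice daily from day 0 for 21 days; body weight monitored. Day 21: terminal plasma; BALF by two ice-cold saline lavages via tracheal cannula, supernatant after centrifugation. LPA species by LC-MS/MS; Mann–Whitney test.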

Series [9] has as its system circulating LPA C18:2. The series is described as follows: Pharmacodynamics in male CD1 mice: circulating LPA C18:2 after oral dose. Type of series: in vivo.
The test system of series [10] is 4T1 tumors. Put plainly: 4T1 metastasis assay with resection of the primary tumor. The class given is in vivo, BALB/c mice. In a few lines: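 Female BALB/c mice implanted surgically with 4T1 cells in the mammary fat-pad, n = 12 per group. Primary tumour resected at day 15 and weighed. Test compound 100 mg/kg b.i.d. by oral gavage. Lungs and bone marrow harvested 20 days after resection. Lungs fixed and H&E-stained for metastases. Bone marrow flushed from hind limbs, cultured in complete medium with 6-thioguanine 10 μg/ml, colonies crystal violet-stained.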

Series [11] in a line: In vitro toxicology. The conditions noted are these: based on absence of in vitro toxicology findings.
Series [12] relates to stimulated human primary cells (lung epithelial cells and fibroblasts; lung fibroblasts only; renal epithelial cells with lung fibroblasts). The series is described as follows: BioMAP Fibrosis phenotypic screening panel. Type of series: cell-based. The conditions noted are these: 6 μM, 48 h, TGF-β and TNF-α stimulated co-cultures. The method in brief: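 Three co-culture systems of human primary cells: lung epithelial cells with lung fibroblasts, lung fibroblasts alone, renal epithelial cells with lung fibroblasts. Cells stimulated with TGF-β and TNF-α, then exposed 48 h to test compound at 0.24, 1.2 and 6 μM. Biomarkers quantified by ELISA. Significance envelope: 95% CI bounds of historical vehicle controls.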

Series [13] has as its target 5-hydroxytryptamine 2B (5-HT2B) receptor (Homo sapiens, UniProt P41595). Put plainly: 5-HT2B receptor binding. The following applies: only hit of the panels.
Series [14] relates to cardiovascular and neurobehavioral functions. The series is described as follows: GLP safety pharmacology, cardiovascular and neurobehavioral functions in dogs. Type of series: in vivo.
Series [15] relates to LPA1, LPA2, LPA3, LPA5, S1P1, S1P2, SP3, S1P4 and S1P5; SafetyScreen44 panel. The series is described as follows: Off-target profiling on lipid receptor panel and SafetyScreen44 panel. The class given is binding.
The subject of series [16] is circulating LPA C18:2. The series is described as follows: First-in-human single ascending oral dose study: LPA C18:2 pharmacodynamics. Type of series: in vivo, healthy male volunteers.
The target in series [17] is hERG tail current (Homo sapiens, UniProt Q12809). The series is described as follows: GLP hERG assay. The class given is cell-based.
The subject of series [18] is tumor-infiltrating lymphocyte (TIL) migration. The conditions noted are these: LPA chemorepulsion of T cells; cited from earlier work.
For series [19] the following is noted: phase II, IPF patients, cited from earlier work.
For series [20], the system named is bleomycin-induced pulmonary fibrosis. The following applies: mouse; cited from earlier work.
Where [21] appears, read: single oral dose, healthy male volunteers.
Setting [22] is: 4T1, 20 days after removal of primary tumor.

Converted amounts (≈) assume the structure as drawn.

The NOAEL is the highest tested level that showed no adverse finding. The Tmax is the time from dosing to the highest level. One may read the IC50 as the concentration needed to halve the response being measured. As usually defined, the ED50 is the midpoint of the dose-response relation.

hERG tail current, sequence (Q12809 whole entry): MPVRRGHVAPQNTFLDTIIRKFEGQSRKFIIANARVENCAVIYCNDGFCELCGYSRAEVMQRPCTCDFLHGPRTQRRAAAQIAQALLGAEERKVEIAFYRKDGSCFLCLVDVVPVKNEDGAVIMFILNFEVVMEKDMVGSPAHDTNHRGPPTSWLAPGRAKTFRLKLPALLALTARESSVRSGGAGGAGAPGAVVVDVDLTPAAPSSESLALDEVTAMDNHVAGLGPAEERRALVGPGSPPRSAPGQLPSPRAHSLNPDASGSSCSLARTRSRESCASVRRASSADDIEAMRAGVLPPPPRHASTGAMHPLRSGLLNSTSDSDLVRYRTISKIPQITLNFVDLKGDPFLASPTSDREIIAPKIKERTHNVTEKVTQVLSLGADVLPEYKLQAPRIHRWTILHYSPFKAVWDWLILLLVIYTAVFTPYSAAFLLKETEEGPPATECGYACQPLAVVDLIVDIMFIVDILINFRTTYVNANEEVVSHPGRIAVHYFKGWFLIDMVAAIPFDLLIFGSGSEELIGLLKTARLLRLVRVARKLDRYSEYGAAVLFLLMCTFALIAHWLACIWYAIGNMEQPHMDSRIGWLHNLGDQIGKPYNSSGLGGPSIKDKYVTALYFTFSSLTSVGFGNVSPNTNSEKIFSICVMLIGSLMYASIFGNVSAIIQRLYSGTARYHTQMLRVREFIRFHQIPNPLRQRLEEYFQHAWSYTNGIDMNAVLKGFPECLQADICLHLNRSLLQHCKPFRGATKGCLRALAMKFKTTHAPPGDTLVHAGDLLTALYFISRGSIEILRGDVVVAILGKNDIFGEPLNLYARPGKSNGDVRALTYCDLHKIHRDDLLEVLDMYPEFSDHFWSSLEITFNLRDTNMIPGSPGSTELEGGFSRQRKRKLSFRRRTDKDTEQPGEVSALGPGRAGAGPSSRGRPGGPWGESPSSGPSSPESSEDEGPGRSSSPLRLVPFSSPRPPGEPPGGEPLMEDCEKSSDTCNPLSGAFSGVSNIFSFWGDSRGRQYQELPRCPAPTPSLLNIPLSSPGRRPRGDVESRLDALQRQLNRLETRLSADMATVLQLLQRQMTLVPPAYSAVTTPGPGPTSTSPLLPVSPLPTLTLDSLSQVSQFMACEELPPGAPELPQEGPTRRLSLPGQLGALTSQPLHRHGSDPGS
5-hydroxytryptamine 2B (5-HT2B) receptor, sequence (P41595 whole entry): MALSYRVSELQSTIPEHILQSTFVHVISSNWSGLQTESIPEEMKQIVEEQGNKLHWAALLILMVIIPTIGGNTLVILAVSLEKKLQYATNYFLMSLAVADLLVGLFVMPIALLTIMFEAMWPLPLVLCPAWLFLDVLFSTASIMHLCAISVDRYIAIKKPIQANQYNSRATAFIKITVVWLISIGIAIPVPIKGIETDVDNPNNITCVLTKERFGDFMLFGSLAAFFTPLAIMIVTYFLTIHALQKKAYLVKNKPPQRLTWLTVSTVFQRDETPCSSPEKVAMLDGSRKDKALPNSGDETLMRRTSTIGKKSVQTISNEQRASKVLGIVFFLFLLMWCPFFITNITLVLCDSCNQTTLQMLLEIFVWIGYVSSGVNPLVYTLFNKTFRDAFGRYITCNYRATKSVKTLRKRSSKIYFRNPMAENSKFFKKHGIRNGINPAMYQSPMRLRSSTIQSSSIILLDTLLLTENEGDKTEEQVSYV
5-HT2B, sequence (P41595 whole entry, species assumed): as the sequence (P41595 whole entry) above

In series [1] (rat, in vivo, po), `C[C@H](NC(=O)CCc1nc2cccnc2n1Cc1ccc(OC(F)(F)F)cc1)c1ccc(Cl)cc1` [IOA-289] registered an NOAEL at 4 weeks of 300 mg/kg/day. Moreover, the “main target organs for toxicity” value in series [1] (rats, all findings reversible) is “the liver, the bone marrow and the stomach in both sexes and additionally the kidneys, the testes and thyroids in males”. Moreover, the Tmax in series [2] (male, human, in vivo, po) stood at 1 h. Moreover, in [2] (single ascending oral doses, five cohorts), the “maximum plasma concentrations versus dose” value is listed as “increased dose proportionally”. Further, in [2] (setting [21]), the adverse events result is “no adverse events reported”; the safety and tolerability result is on record as “well tolerated”. For the same compound, the “effects on respiratory functions” value in series [3] is given as “no relevant effects”. This compound also gave an NOAEL at 4 weeks in series [4] (dog, in vivo, po) of 60 mg/kg/day. In addition, in series [4] (dogs), the “main target organs for toxicity” value is “the gastrointestinal tract, the liver, the bladder and the parotid gland”. The tumor growth result in [5] (E0771, 30 mg/kg b.i.d. oral from day 3 to day 40, compared with control group) is recorded as “reduced the tumor growth”. Also, the complete tumor eradication result in series [5] (E0771, n = 10 per group) is “complete tumor eradication in two mice”. This compound also came in with an IC50 in [6] of 2.5 µM. In series [7], the plasma exposure entry is “dose-proportional increase”. Further, in [8] (BLM model, day 21), the “LPA C18:2 levels in BALF” value is recorded as “significantly reduced” and the “LPA C18:2 levels in plasma” value is “significantly reduced”. For the same compound, the “severity of the BLM model followed by body weight” value in series [8] (compared with vehicle treatment) is “alleviated the severity substantially”. For the same compound, the ED50 in series [9] (Mus musculus, po, 1 h, read-out: ED50, reduction of circulating LPA C18:2) was approximately 3 mg/kg. Also, in [9] (male CD1 mice, 3, 10 and 30 mg/kg oral gavage), the “reduction of circulating LPA C18:2” value is listed as “dose-dependent reduction”. For the same compound, in series [10] (setting [22]), the “bone metastases (colony formation assay from bone marrow)” value is given as “marked reduction” and the “metastatic burden in lungs (histology)” value is reported as “marked reduction”. For the same compound, the primary tumor growth entry in series [10] (4T1, primary tumor resected at day 15) is given as “no effect”. Besides, the “risk for genotoxicity, phototoxicity and cytotoxicity” value in series [11] is given as “low risk”. For the same compound, in series [12], the “activity of EGFR” value is given as “significantly decreased”, the “activity of MCP-1” value is “significantly decreased”, the “activity of collagen III (Col-III)” value is “significantly decreased” and the “activity of sIL-6” value is reported as “significantly decreased”. In addition, in [12], the “activity of sIL-8” value is given as “significantly decreased”, the “activity of sVEGF” value is on record as “significantly decreased” and the “activity of αSMA” value is listed as “significantly decreased”. The “binding to 5-HT2B receptor” value in series [13] is reported as “sub-micromolar binding”. Besides, in [14], the “effects on cardiovascular (including QTc changes) and neurobehavioral functions” value is given as “no relevant effects”. Further, the off-target interactions result in [15] is listed as “no to minimal potential off-target interactions”. The IC50 in series [16] (Homo sapiens, po, read-out: IC50 on % LPA C18:2 reduction from baseline) turned out to be 0.015 µg/mL (≈ 0.0298 µM). In series [16] (maximal inhibition at cohorts 4 and 5 dose levels), the “circulating levels of LPA C18:2” value is “dose-related decrease”. Also, the “time of peak inhibition of LPA C18:2 after dose” value in [16] (single oral dose) is 1 to 2 h. In series [17], this compound showed an IC50 of 1.03 µM. The “TIL migration in vitro” value in [18] is “can rescue”.

As to `CCc1nc2c(C)cc(N3CCN(CC(=O)N4CC(O)C4)CC3)cn2c1N(C)c1nc(-c2ccc(F)cc2)c(C#N)s1` [ziritaxestat, 2-[[2-ethyl-6-[4-[2-(3-hydroxyazetidin-1-yl)-2-oxo-ethyl]piperazin-1-yl]-8-methyl-imidazo[1,2-a]pyridin-3-yl]-methyl-amino]-4-(4-fluorophenyl)thiazole-5-carbonitrile], in [19] (12 weeks), the “plasma LPA C18:2 levels” value was “reducing” and the tolerability result is “well tolerated”. Moreover, the forced vital capacity result in series [19] (after 12 weeks of treatment) is given as “stabilizing”. In [20], the “efficacy in bleomycin-induced pulmonary fibrosis model” value is given as “demonstrated efficacy”.
